How the values were obtained:
DNA gyrase = DNA gyrase (Escherichia coli, UniProt P0AES4+P0AES6); assay: Compound evaluated in vitro for the ability to inhibit gyrase.; type: protein-complex assay; conditions: read-out: I50 (converted)
How it was run: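 DNA gyrase isolated from Escherichia coli H560 cells; inhibition given as I50.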

Escherichia coli [1] = assay: In vivo protection against gram-negative Escherichia coli vogel in mouse after subcutaneous administration; conditions: sc, read-out: PD50
Streptococcus pneumoniae [2] = assay: In vivo protection against gram-positive Streptococcus pneumonia (SV-1) in mouse after subcutaneous administration; type: functional; conditions: sc, read-out: PD50
[3] = Compound evaluated in vitro against five gram-positive bacterial strains and geometric means of the minimum inhibitory concentrations (MIC) reported.; type: functional; parameters: unit not given here
How it was run: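 Geometric mean MIC across five Gram-positive strains, taken as antilog of the averaged log MIC values.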

Escherichia coli [4] = assay: In vivo protection against gram-negative Escherichia coli vogel in mouse after oral administration.; conditions: read-out: PD50
Streptococcus pneumoniae [5] = assay: In vivo protection against gram-positive Streptococcus pneumonia (SV-1) in mouse after oral administration.; type: functional; conditions: read-out: PD50
[6] = Compound evaluated in vitro against five gram-negative bacterial strains and geometric means of the minimum inhibitory concentrations (MIC) reported.; type: functional; parameters: unit not given here
How it was run: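 Geometric mean MIC across five Gram-negative strains (E. coli H560, E. coli Vogel, Enterobacter cloacae MA 2646, Klebsiella pneumoniae MGH-2, Proteus rettgeri M1771). Mean taken as antilog of the averaged log MIC values.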

Question: Which IC50 (DNA gyrase) does the source give for CN1CC2C[C@@H]1CN2c1nc2c(cc1F)c(=O)c(C(=O)O)cn2C1CC1.Cl here?
Answer: 9.62 µM

Question: And the ED50 (Escherichia coli [1])?
Answer: 0.3 mg/kg

Question: What about the ED50 (Streptococcus pneumoniae [2]) of the same molecule?
Answer: 25 mg/kg

Question: What about the MIC [3] of the same molecule?
Answer: 0.35

Question: What about the ED50 (Escherichia coli [4]) of the same molecule?
Answer: 0.5 mg/kg

Question: And the ED50 (Streptococcus pneumoniae [5])?
Answer: 23 mg/kg

Question: And the MIC [6]?
Answer: 0.08
